Test results as given in ChEMBL document CHEMBL1154674, “Synthesis and evaluation of three 18F-labeled aminophenylbenzothiazoles as amyloid imaging agents” (J Med Chem, 2009).

What was measured:
Format in all cases: ADME, organism-based
[1] = Biodistribution in NMRI mouse urine at 3.7 MBq/mL, iv after 2 mins by gamma counting; conditions: in vivo
Procedure, shortened: (§1)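 Male NMRI mice (30-40 g) under isoflurane (1.5-2.5% in oxygen) got 0.1 mL of HPLC-purified tracer diluted with 0.9% NaCl to 3.7 MBq/mL (ethanol ≤10%) via tail vein. Mice were decapitated at 2 or 60 min p.i., and organs, blood and urine were weighed and γ-counted. Values are background-corrected %ID or %ID/g, with blood mass taken as 7% of body mass.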

[2] = Biodistribution in NMRI mouse urine at 3.7 MBq/mL, iv after 60 mins by gamma counting; conditions: in vivo, 1 h; procedure, shortened: as §1
[3] = system: Kidney; experiment: Biodistribution in NMRI mouse kidney at 3.7 MBq/mL, iv after 2 mins by gamma counting; conditions: in vivo; procedure, shortened: as §1
[4] = system: Kidney; experiment: Biodistribution in NMRI mouse kidney at 3.7 MBq/mL, iv after 60 mins by gamma counting; conditions: in vivo, 1 h; procedure, shortened: as §1
[5] = system: Kidney; experiment: Biodistribution in NMRI mouse kidney assessed per gram of tissue at 3.7 MBq/mL, iv after 2 mins by gamma counting; conditions: in vivo; procedure, shortened: as §1
[6] = system: Kidney; experiment: Biodistribution in NMRI mouse kidney assessed per gram of tissue at 3.7 MBq/mL, iv after 60 mins by gamma counting; conditions: in vivo, 1 h; procedure, shortened: as §1
[7] = system: Kidney; experiment: Drug level in NMRI mouse kidney assessed as standard uptake value at 3.7 MBq/mL, iv after 2 mins by gamma counting; conditions: in vivo
Procedure, shortened: (§2)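 Male NMRI mice (30-40 g) were anaesthetised with isoflurane. Each received 0.1 mL of HPLC-purified tracer, diluted in 0.9% NaCl to 3.7 MBq/mL (ethanol ≤10%), via a tail vein. Mice were decapitated at 2 or 60 min. Organs were dissected, weighed and γ-counted with background correction. SUV = (organ cpm/organ weight)/(total recovered counts/body weight). Blood mass was taken as 7% of body mass.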

[8] = system: Kidney; experiment: Drug level in NMRI mouse kidney assessed as standard uptake value at 3.7 MBq/mL, iv after 60 mins by gamma counting; conditions: in vivo, 1 h; procedure, shortened: as §2
[9] = system: Liver; experiment: Biodistribution in NMRI mouse liver at 3.7 MBq/mL, iv after 2 mins by gamma counting; conditions: in vivo; procedure, shortened: as §1
[10] = system: Liver; experiment: Biodistribution in NMRI mouse liver at 3.7 MBq/mL, iv after 60 mins by gamma counting; conditions: in vivo, 1 h; procedure, shortened: as §1
[11] = system: Liver; experiment: Biodistribution in NMRI mouse liver assessed per gram of tissue at 3.7 MBq/mL, iv after 2 mins by gamma counting; conditions: in vivo
[12] = system: Liver; experiment: Biodistribution in NMRI mouse liver assessed per gram of tissue at 3.7 MBq/mL, iv after 60 mins by gamma counting; conditions: in vivo, 1 h; procedure, shortened: as §1
[13] = system: Liver; experiment: Drug level in NMRI mouse liver assessed as standard uptake value at 3.7 MBq/mL, iv after 2 mins by gamma counting; conditions: in vivo; procedure, shortened: as §2
[14] = system: Liver; experiment: Drug level in NMRI mouse liver assessed as standard uptake value at 3.7 MBq/mL, iv after 60 mins by gamma counting; conditions: in vivo, 1 h; procedure, shortened: as §2
[15] = Biodistribution in NMRI mouse spleen/pancreas at 3.7 MBq/mL, iv after 2 mins by gamma counting; conditions: in vivo; procedure, shortened: as §1
[16] = Biodistribution in NMRI mouse spleen/pancreas at 3.7 MBq/mL, iv after 60 mins by gamma counting; conditions: in vivo, 1 h; procedure, shortened: as §1
[17] = Biodistribution in NMRI mouse spleen/pancreas assessed per gram of tissue at 3.7 MBq/mL, iv after 2 mins by gamma counting; conditions: in vivo; procedure, shortened: as §1
[18] = Biodistribution in NMRI mouse spleen/pancreas assessed per gram of tissue at 3.7 MBq/mL, iv after 60 mins by gamma counting; conditions: in vivo, 1 h; procedure, shortened: as §1
[19] = Drug level in NMRI mouse spleen/pancreas assessed as standard uptake value at 3.7 MBq/mL, iv after 2 mins by gamma counting; conditions: in vivo; procedure, shortened: as §2
[20] = Drug level in NMRI mouse spleen/pancreas assessed as standard uptake value at 3.7 MBq/mL, iv after 60 mins by gamma counting; conditions: in vivo, 1 h; procedure, shortened: as §2
[21] = system: Lung; experiment: Biodistribution in NMRI mouse lung at 3.7 MBq/mL, iv after 2 mins by gamma counting; conditions: in vivo; procedure, shortened: as §1
[22] = system: Lung; experiment: Biodistribution in NMRI mouse lung at 3.7 MBq/mL, iv after 60 mins by gamma counting; conditions: in vivo, 1 h; procedure, shortened: as §1
[23] = system: Lung; experiment: Biodistribution in NMRI mouse lung assessed per gram of tissue at 3.7 MBq/mL, iv after 2 mins by gamma counting; conditions: in vivo; procedure, shortened: as §1
[24] = system: Lung; experiment: Biodistribution in NMRI mouse lung assessed per gram of tissue at 3.7 MBq/mL, iv after 60 mins by gamma counting; conditions: in vivo, 1 h; procedure, shortened: as §1
[25] = system: Lung; experiment: Drug level in NMRI mouse lung assessed as standard uptake value at 3.7 MBq/mL, iv after 2 mins by gamma counting; conditions: in vivo; procedure, shortened: as §2
[26] = system: Lung; experiment: Drug level in NMRI mouse lung assessed as standard uptake value at 3.7 MBq/mL, iv after 60 mins by gamma counting; conditions: in vivo, 1 h; procedure, shortened: as §2
[27] = system: Heart; experiment: Biodistribution in NMRI mouse heart at 3.7 MBq/mL, iv after 2 mins by gamma counting; conditions: in vivo; procedure, shortened: as §1
[28] = system: Heart; experiment: Biodistribution in NMRI mouse heart at 3.7 MBq/mL, iv after 60 mins by gamma counting; conditions: in vivo, 1 h; procedure, shortened: as §1
[29] = system: Heart; experiment: Biodistribution in NMRI mouse heart assessed per gram of tissue at 3.7 MBq/mL, iv after 2 mins by gamma counting; conditions: in vivo; procedure, shortened: as §1
[30] = system: Heart; experiment: Biodistribution in NMRI mouse heart assessed per gram of tissue at 3.7 MBq/mL, iv after 60 mins by gamma counting; conditions: in vivo, 1 h; procedure, shortened: as §1
[31] = system: Heart; experiment: Drug level in NMRI mouse heart assessed as standard uptake value at 3.7 MBq/mL, iv after 2 mins by gamma counting; conditions: in vivo; procedure, shortened: as §2
[32] = system: Heart; experiment: Drug level in NMRI mouse heart assessed as standard uptake value at 3.7 MBq/mL, iv after 60 mins by gamma counting; conditions: in vivo, 1 h; procedure, shortened: as §2
[33] = system: Intestine; experiment: Biodistribution in NMRI mouse intestine at 3.7 MBq/mL, iv after 2 mins by gamma counting; conditions: in vivo; procedure, shortened: as §1
[34] = system: Intestine; experiment: Biodistribution in NMRI mouse intestine at 3.7 MBq/mL, iv after 60 mins by gamma counting; conditions: in vivo, 1 h; procedure, shortened: as §1
[35] = system: Stomach; experiment: Biodistribution in NMRI mouse stomach at 3.7 MBq/mL, iv after 2 mins by gamma counting; conditions: in vivo; procedure, shortened: as §1
[36] = system: Stomach; experiment: Biodistribution in NMRI mouse stomach at 3.7 MBq/mL, iv after 60 mins by gamma counting; conditions: in vivo, 1 h; procedure, shortened: as §1
[37] = Biodistribution in NMRI mouse cerebrum at 3.7 MBq/mL, iv after 2 mins by gamma counting; conditions: in vivo; procedure, shortened: as §1
[38] = Biodistribution in NMRI mouse cerebrum at 3.7 MBq/mL, iv after 60 mins by gamma counting; conditions: in vivo, 1 h; procedure, shortened: as §1
[39] = Biodistribution in NMRI mouse cerebrum assessed per gram of tissue at 3.7 MBq/mL, iv after 2 mins by gamma counting; conditions: in vivo; procedure, shortened: as §1
[40] = Biodistribution in NMRI mouse cerebrum assessed per gram of tissue at 3.7 MBq/mL, iv after 60 mins by gamma counting; conditions: in vivo, 1 h; procedure, shortened: as §1
[41] = Drug level in NMRI mouse cerebrum assessed as standard uptake value at 3.7 MBq/mL, iv after 2 mins by gamma counting; conditions: in vivo; procedure, shortened: as §2
[42] = Drug level in NMRI mouse cerebrum assessed as standard uptake value at 3.7 MBq/mL, iv after 60 mins by gamma counting; conditions: in vivo, 1 h; procedure, shortened: as §2
[43] = system: Cerebellum; experiment: Biodistribution in NMRI mouse cerebellum at 3.7 MBq/mL, iv after 2 mins by gamma counting; conditions: in vivo; procedure, shortened: as §1
[44] = system: Cerebellum; experiment: Biodistribution in NMRI mouse cerebellum at 3.7 MBq/mL, iv after 60 mins by gamma counting; conditions: in vivo, 1 h; procedure, shortened: as §1
[45] = system: Cerebellum; experiment: Biodistribution in NMRI mouse cerebellum assessed per gram of tissue at 3.7 MBq/mL, iv after 2 mins by gamma counting; conditions: in vivo; procedure, shortened: as §1
[46] = system: Cerebellum; experiment: Biodistribution in NMRI mouse cerebellum assessed per gram of tissue at 3.7 MBq/mL, iv after 60 mins by gamma counting; conditions: in vivo, 1 h; procedure, shortened: as §1
[47] = system: Cerebellum; experiment: Drug level in NMRI mouse cerebellum assessed as standard uptake value at 3.7 MBq/mL, iv after 2 mins by gamma counting; conditions: in vivo; procedure, shortened: as §2
[48] = system: Cerebellum; experiment: Drug level in NMRI mouse cerebellum assessed as standard uptake value at 3.7 MBq/mL, iv after 60 mins by gamma counting; conditions: in vivo, 1 h; procedure, shortened: as §2
[49] = system: Blood; experiment: Biodistribution in NMRI mouse blood at 3.7 MBq/mL, iv after 2 mins by gamma counting; conditions: in vivo; procedure, shortened: as §1
[50] = system: Blood; experiment: Biodistribution in NMRI mouse blood at 3.7 MBq/mL, iv after 60 mins by gamma counting; conditions: in vivo, 1 h; procedure, shortened: as §1
[51] = system: Blood; experiment: Biodistribution in NMRI mouse blood assessed per gram of tissue at 3.7 MBq/mL, iv after 2 mins by gamma counting; conditions: in vivo; procedure, shortened: as §1
[52] = system: Blood; experiment: Biodistribution in NMRI mouse blood assessed per gram of tissue at 3.7 MBq/mL, iv after 60 mins by gamma counting; conditions: in vivo, 1 h; procedure, shortened: as §1
[53] = system: Blood; experiment: Drug level in NMRI mouse blood assessed as standard uptake value at 3.7 MBq/mL, iv after 2 mins by gamma counting; conditions: in vivo; procedure, shortened: as §2
[54] = system: Blood; experiment: Drug level in NMRI mouse blood assessed as standard uptake value at 3.7 MBq/mL, iv after 60 mins by gamma counting; conditions: in vivo, 1 h; procedure, shortened: as §2

- Drug uptake [1]: 0.2%
- Drug uptake [2]: 3.3%
- Drug uptake [3]: 5.8%
- Drug uptake [4]: 2.3%
- Drug uptake [5]: 9.3%
- Drug uptake [6]: 3.6%
- SUV [7]: 3.4
- SUV [8]: 1.4
- Drug uptake [9]: 24.8%
- Drug uptake [10]: 51.8%
- Drug uptake [11]: 12%
- Drug uptake [12]: 24.6%
- SUV [13]: 4.5
- SUV [14]: 9.2
- Drug uptake [15]: 1.3%
- Drug uptake [16]: 0.1%
- Drug uptake [17]: 4%
- Drug uptake [18]: 0.4%
- SUV [19]: 1.5
- SUV [20]: 0.2
- Drug uptake [21]: 3.6%
- Drug uptake [22]: 0.3%
- Drug uptake [23]: 14.4%
- Drug uptake [24]: 1.3%
- SUV [25]: 5.3
- SUV [26]: 0.5
- Drug uptake [27]: 0.9%
- Drug uptake [28]: 0.1%
- Drug uptake [29]: 5.4%
- Drug uptake [30]: 0.5%
- SUV [31]: 2
- SUV [32]: 0.2
- Drug uptake [33]: 8.9%
- Drug uptake [34]: 19.3%
- Drug uptake [35]: 1.3%
- Drug uptake [36]: 1.1%
- Drug uptake [37]: 1.62%
- Drug uptake [38]: 0.07%
- Drug uptake [39]: 5.33%
- Drug uptake [40]: 0.27%
- SUV [41]: 1.97
- SUV [42]: 0.1
- Drug uptake [43]: 0.42%
- Drug uptake [44]: 0.04%
- Drug uptake [45]: 5.99%
- Drug uptake [46]: 0.39%
- SUV [47]: 2.21
- SUV [48]: 0.15
- Drug uptake [49]: 5.7%
- Drug uptake [50]: 2.8%
- Drug uptake [51]: 2.2%
- Drug uptake [52]: 1.1%
- SUV [53]: 0.8
- SUV [54]: 0.4
SMILES: Cc1ccc2nc(-c3ccc([18F])cc3)sc2c1
